Shown are actives, neighbours in structure and some others; about 2.6% of the full set was active somewhere.
SENP6 block: SENP6 protease inhibition; Q9GZR1; actives 1.8% (n = 330,000); inhibition, % at 10 µM; Recombinant SENP6 catalytic domain, aminoluciferin luminescence;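 active = inhibition above about 50% at the single tested dose, limit read from the data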;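 also: plate controls were DMSO wells with enzyme for no effect and DMSO wells lacking enzyme for full effect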
SENP7 block: SENP7 protease inhibition; Q9BQF6; recombinant SENP7, Z-RLRGG-aminoluciferin luminescence, 40 min; inhibition, % at 5 µM; actives 1.5% (n = 330,000);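 active = inhibition above about 50% at the single test dose, limit read from the data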;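 also: plate controls were DMSO with enzyme for no effect and no enzyme buffer wells for full effect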
Target sequence (Q9BQF6 706-1050 limits assumed): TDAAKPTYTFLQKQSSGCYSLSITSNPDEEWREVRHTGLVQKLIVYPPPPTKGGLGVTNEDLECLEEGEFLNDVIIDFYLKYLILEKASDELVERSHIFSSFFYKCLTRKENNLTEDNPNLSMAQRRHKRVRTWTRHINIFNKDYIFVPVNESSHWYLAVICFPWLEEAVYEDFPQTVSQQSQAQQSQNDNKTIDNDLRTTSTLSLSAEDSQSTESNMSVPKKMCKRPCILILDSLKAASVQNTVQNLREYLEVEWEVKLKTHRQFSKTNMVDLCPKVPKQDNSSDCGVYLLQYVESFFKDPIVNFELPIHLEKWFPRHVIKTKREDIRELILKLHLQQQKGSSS
SENP1 inh: SENP1 (human) catalytic domain inhibition; recombinant SENP1 catalytic domain, CyPet-SUMO1-YPet FRET cleavage; inhibition, % at 10 µM; actives 0.21% (n = 360,000);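 active = inhibition at least 30% at 10 µM, raw YFP signal under a set limit, fluorescence ratio 0.5 to 1.5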;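 also: 0% = enzyme with DMSO and 100% = no enzyme wells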
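Assay system: hSENP1 catalytic domain, recombinant. Amount: SENP1 enzyme, 20 pM final. Schedule: 50 min reaction, RT, dark. Technique: FRET, CFP and YFP emission. Control set: no-enzyme wells low, DMSO-plus-enzyme wells high control.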
SENP8 block-1: SENP8 protease inhibition. inhibition, % at 10 µM. Q96LD8. actives 1.2% (n = 330,000). purified SENP8, Z-RLRGG-aminoluciferin cleavage, luminescence; in the data active = inhibition above about 50%
Target sequence (Q96LD8 whole entry, looked up): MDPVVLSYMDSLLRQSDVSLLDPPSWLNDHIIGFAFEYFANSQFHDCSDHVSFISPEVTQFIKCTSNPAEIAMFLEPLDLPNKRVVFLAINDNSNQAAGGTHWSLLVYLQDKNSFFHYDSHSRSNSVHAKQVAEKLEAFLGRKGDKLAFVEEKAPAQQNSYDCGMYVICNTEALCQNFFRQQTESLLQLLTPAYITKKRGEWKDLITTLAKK
SENP8 block-2: blocks human SENP8 cleavage of Nedd8 substrate; Q96LD8; recombinant SENP8, Nedd8 substrate fluorescence; inhibition, % at 20 µM; actives 0.64% (n = 360,000); AID 602440; in the data active = inhibition mostly above about 40%, no sharp cut-off; inactive = mostly below about 27%
Platelet DG rel: platelet dense granule release activity. inhibition, %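 (compounds screened at 7.5 µM in platelet-rich plasma)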. AID 1663. human platelet-rich plasma, SFLLRN dense granule ATP release, luminescence. actives 0.22% (n = 300,000);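 active = mean replicate score, as percent of positive control, at or above 50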
SENP8 conf: human SENP8 inhibition, confirmed; inhibition, % at 12.5 µM; Recombinant SENP8, Z-RLRGG-aminoluciferin luminescence, 60 min; actives 40% (n = 6,200); shares compounds with SENP7 block;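 active = mean inhibition across replicates above about 50%, limit read from the data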
SENP6 conf: confirmation of human SENP6 protease inhibitors. inhibition, % at 12.5 µM. shares compounds with SENP7 block. recombinant SENP6, Z-RLRGG-aminoluciferin luminescence. actives 58% (n = 6,200). AID 488915
SENP7 conf: human SENP7 inhibition, confirmed. shares compounds with SENP7 block. recombinant SENP7, Z-RLRGG-aminoluciferin luminescence, 40 min. inhibition, % at 12.5 µM. actives 69% (n = 6,200). AID 488917
Casp3 SENP sel: selectivity test for SENP inhibitors: human caspase-3 inhibition; actives 60% (n = 6,200); purified caspase-3, Z-DEVD-aminoluciferin luminescence, 60 min; shares compounds with SENP7 block; inhibition, % at 12.5 µM; AID 488918;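 active = mean inhibition above about 50%, limit read from the data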;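 also: plate controls were enzyme with DMSO for no effect and wells without caspase-3 for full effect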
Target sequence (P42574 28-227 limits assumed): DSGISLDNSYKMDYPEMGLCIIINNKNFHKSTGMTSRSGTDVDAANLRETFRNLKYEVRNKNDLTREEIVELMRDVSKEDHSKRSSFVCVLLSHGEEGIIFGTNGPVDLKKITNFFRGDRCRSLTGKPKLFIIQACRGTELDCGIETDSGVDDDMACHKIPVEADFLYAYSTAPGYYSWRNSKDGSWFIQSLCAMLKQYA
SENP luc ctr: interferes with luciferase luminescence in SENP counter-screen; shares compounds with SENP7 block; Pre-incubated SENP8/Z-RLRGG-aminoluciferin, luciferase luminescence interference; inhibition, % at 12.5 µM; actives 39% (n = 6,200);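 active = mean inhibition above about 50% when retested at one dose, limit read from the data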;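 also: plate controls were DMSO wells with completed reaction for no effect and substrate without enzyme for full effect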
* hit, by the source's call; . = not tested or not shown.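 The calls were made as follows, unless noted: active = mean inhibition above about 50% in the one-dose retest (limit read from the data); inactive = the rest.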

SMILES | SENP6 block | SENP7 block | SENP1 inh | SENP8 block-1 | SENP8 block-2 | Platelet DG rel | SENP8 conf | SENP6 conf | SENP7 conf | Casp3 SENP sel | SENP luc ctr
O=Nc1ccc(NOC(=O)c2ccccc2)cc1 | 87.5* | 45.8 | 2.4 | -29.4 | 19.4 | 4.8 | 14.7 | -11.7 | 103.0* | 14.7 | 8.0
O=C(Oc1ccc(-c2cnc3ccccc3n2)cc1)c1cc([N+](=O)[O-])ccc1Cl | 43.9 | 77.7* | 2.1 | 39.8 | -49.0 | -3.9 | 0.6 | 1.4 | -2.3 | 42.2 | 1.3
O=c1[nH]c(Nc2ccccc2)cc2cc(Br)ccc12 | 96.0* | 93.7* | -113.2 | 96.5* | -173.5 | -3.9 | 95.9* | 98.0* | 96.1* | 95.2* | 17.6
CC1CCCCC12NC(=O)N(CC(=O)NNC(=O)c1ccc(Br)cc1)C2=O (centres undefined) | -10.6 | 2.5 | 0.0 | 4.1 | 10.8 | . | . | . | . | . | .
CN(C)CCCn1c2c(c(SCC(=O)Nc3ccc4c(c3)OCCO4)nc1=O)CCCC2 | . | . | -0.3 | . | 10.2 | . | . | . | . | . | .
Cc1[nH]c(=O)c(C#N)c(C)c1CCC(=O)NCc1ccc(Cl)cc1 | 11.1 | -6.5 | -0.1 | -6.0 | -70.6 | -5.6 | . | . | . | . | .
COc1ccc(-c2cccc(NC(=O)COc3ccc(Cl)cc3)c2)nn1 | -3.2 | 2.4 | -3.3 | -14.0 | 15.3 | 9.8 | . | . | . | . | .
Cc1nn(CC(=O)Nc2ccc(N3CCOCC3)cc2)c(C)c1[N+](=O)[O-] | 11.4 | 1.4 | 2.6 | 4.1 | 6.3 | . | . | . | . | . | .
Cc1ccc(C)c(S(=O)(=O)/N=C2\C=C(NS(=O)(=O)c3ccccc3)C(=O)c3ccccc32)c1 | 55.1* | 11.5 | 1.0 | 36.1 | 72.6* | 3.3 | 2.2 | 29.3 | -2.3 | 5.6 | 1.2
CCC(=O)Nc1c(-c2ccc(Cl)cc2)c(=O)c2ccccc2n1C | -1.4 | 6.5 | 1.0 | 3.2 | -32.5 | 0.5 | . | . | . | . | .
O=C(NCc1ccc2c(c1)OCO2)c1ccccn1 | 2.1 | 0.0 | 1.9 | -10.8 | 25.0 | 8.5 | . | . | . | . | .
CC1(c2ccc(Cl)cc2Cl)NC(=O)N(CC(=O)NC2CCCCC2)C1=O (centres undefined) | -12.4 | 3.3 | 4.2 | -10.3 | 2.8 | . | . | . | . | . | .
CC1CCc2nc(NC(=O)CN3CCN(Cc4ccc5c(c4)OCO5)CC3)sc2C1 (centres undefined) | -15.3 | 4.6 | 0.6 | -0.1 | 37.7 | 16.6 | . | . | . | . | .
C[C@@H]1CN([C@H](C)CO)C(=O)CCCn2nncc2CO[C@@H]1CN(C)C(=O)Nc1cccc2ccccc12 | . | . | 0.0 | . | -100.9 | . | . | . | . | . | .
Cn1c(/C=N/Nc2nc3ccccc3[nH]2)nc2ccccc21 | 83.1* | 74.3* | -0.2 | 60.2* | 16.4 | 3.2 | 61.9* | 58.9* | 82.2* | 52.3* | 14.6
Cc1ccc(C(=O)Cc2ccccc2)cc1 | . | . | 0.8 | . | 11.9 | . | . | . | . | . | .
COC(=O)Cc1ccc(NC(=O)c2ccc(Br)o2)cc1 | 51.2* | 32.3 | 1.2 | 26.2 | 11.1 | 11.9 | 37.2 | 30.8 | 67.5* | 70.5* | 49.3
CNc1nnc(-c2ccncc2)s1 | -10.8 | -2.9 | 0.7 | -2.0 | -290.2 | -1.9 | . | . | . | . | .
COc1ccccc1CNC(=O)COC(=O)CCN1C(=O)C2CC=CCC2C1=O (centres undefined) | . | . | 1.5 | . | 3.9 | . | . | . | . | . | .
CCC(=O)Nc1cccc(-c2ccc(N3CCCCC3)nn2)c1 | 58.4* | 52.2* | 0.6 | 40.1 | -7.1 | 7.1 | 52.1* | 49.9 | 79.1* | 77.0* | 61.4*
O=C(OCC(=O)N1CCc2ccccc21)c1ccccc1F | 58.1* | 42.9 | -1.5 | 33.5 | 10.4 | 19.8 | 43.1 | 37.8 | 75.6* | 64.3* | 5.2
C[C@H]1CN([C@@H](C)CO)C(=O)c2cc(Br)cnc2O[C@H]1CN(C)C(=O)C1CC1 | . | . | -0.6 | . | 15.9 | . | . | . | . | . | .
O=C1c2ccccc2-c2nnc(-c3ccc(O)cc3)cc21 | 98.9* | 100.5* | 0.2 | 96.0* | 4.9 | 15.4 | 95.1* | 94.2* | 101.4* | 96.2* | 15.7
Cc1ccc(NC(=O)c2cnn(-c3ccccc3)c2C)cc1C | 84.7* | 89.9* | -0.5 | 76.8* | 16.2 | 8.7 | 4.9 | 85.9* | 97.0* | 80.0* | 40.1
O=C(c1ccc2c3n(nc2c1)-c1ccccc1CO3)N1CCOCC1 | 92.9* | 94.6* | -1.3 | 86.6* | -106.6 | 51.2* | 93.0* | 93.3* | 100.9* | 97.7* | 92.3*
SMILES | SENP6 block | SENP7 block | SENP1 inh | SENP8 block-1 | SENP8 block-2 | Platelet DG rel | SENP8 conf | SENP6 conf | SENP7 conf | Casp3 SENP sel | SENP luc ctr
N/C(=N\OC(=O)/C=C/c1ccccc1)c1ccccc1 | 89.8* | -1.5 | 2.7 | 80.4* | 9.2 | 12.3 | 89.7* | 89.4* | 99.1* | 90.0* | 82.9*
COc1ccc(N2CCN(C(=O)C(=O)c3cc(OC)c(OC)c(OC)c3)CC2)cc1 | . | . | 2.6 | . | 13.1 | . | . | . | . | . | .
Cc1cc(NC(=O)CSc2ncc(C(=O)O)n2-c2ccc(F)cc2)no1 | -0.1 | 8.0 | 1.3 | -1.8 | 9.6 | . | . | . | . | . | .
O=C(COC(=O)c1cccc(O)c1)c1ccccc1 | 85.5* | 86.8* | -1.2 | 78.5* | 2.1 | 3.1 | 86.4* | 86.7* | 97.2* | 87.5* | 86.5*
CCNC(=S)NNC(=O)c1cc(-c2ccccc2C)nc2ccccc12 | -3.4 | 0.9 | -3.1 | 5.3 | -152.1 | 3.9 | . | . | . | . | .
C/C(=N\NC(=O)c1nn(C)c(C)c1Br)c1ccc(NC(=O)c2ccoc2C)cc1 | 41.1 | 59.6* | 1.9 | -6.7 | -7.5 | -25.5 | -1.7 | 2.1 | -0.3 | 11.8 | 13.4
O=C(Nc1cccnc1)c1ccc2ccccc2c1O | 94.3* | 87.8* | -5.5 | 85.4* | -496.3 | -5.5 | 92.6* | 91.9* | 99.5* | 93.4* | 87.3*
COc1ccc(-n2ncc3c(N4CCCCC4)ncnc32)cc1 | 95.8* | 98.0* | -4.9 | 93.2* | -351.3 | 12.1 | 94.6* | 97.5* | 102.7* | 96.4* | 95.2*
C=CC(=O)Oc1ccc(N2Cc3ccccc3C2=O)cc1 | 10.7 | -1.5 | 3.3 | 17.4 | 0.6 | 11.6 | . | . | . | . | .
COCCNC(=O)C1CCCN(C(=O)c2cncc(Br)c2)CC1 (centres undefined) | . | . | -0.2 | . | 13.1 | . | . | . | . | . | .
Cc1cc(C)c(C#N)c(SCC(=O)c2ccccc2)n1 | -9.0 | 11.4 | -16.9 | -0.9 | 17.3 | 1.4 | . | . | . | . | .
CN(Cc1ccc(Cl)s1)C(=O)CNC(=O)CNC(=O)c1ccc(Cl)cc1Cl | -4.2 | 7.8 | 0.4 | -4.6 | 11.8 | . | . | . | . | . | .
O=c1c2c(nc3cc(-c4cccc(Cl)c4)[nH]n13)CCC2 | 50.2* | 56.5* | 0.5 | 45.3 | -269.5 | 6.7 | -24.9 | -10.8 | 11.6 | 19.6 | -8.1
